Active and inactive are the calls of the source. The calls are words filed in the database; no cut-off is given here.
What was measured:
Plasmodium falciparum [1] = assay: (§1) Antimalarial activity against chloroquine-resistant blood stage Plasmodium falciparum W2 infected in human erythrocytes assessed as parasite growth inhibition at 10 ug/ml incubated for 24 hrs followed by [3H]-hypoxanthine addition and further incubated for 24 hrs followed by cooling and measured after 24 hrs by beta radiation counter analysis relative to control; type: functional; conditions: W2, Erythrocyte, time 72 hrs
Method in brief: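 P. falciparum W2 grown in human O+ erythrocytes in RPMI 1640 with 10% human plasma, at 1% parasitemia and 2.5% hematocrit. Compounds diluted with 4% DMSO and medium, tested in triplicate. [3H]-hypoxanthine incorporation read; inhibition calculated against untreated parasites.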

[2] = Cytotoxicity against human HepG2 cells assessed as reduction in cell growth measured after 72 hrs by alamar blue assay; type: cell-based
Method in brief: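 HepG2 cells in phenol red-free RPMI-1640 with 10% FBS were seeded at 10⁴ cells/well. After 24 h they were exposed to five concentrations in triplicate for 72 h at 37 °C, 5% CO₂. AlamarBlue (20%) was added for 24 h, and absorbance was read at 570/600 nm. CC50 came from non-linear regression, two independent experiments. Gentian violet served as the cytotoxic control.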

[3] = Selectivity index, ratio of CC50 for human HepG2 cells assessed as cell growth inhibition measured after 72 hrs by alamar blue assay to IC50 for chloroquine-resistant blood stage Plasmodium falciparum W2 infected in human erythrocytes assessed as parasite growth inhibition incubated for 24 hrs followed by [3H]-hypoxanthine addition and further incubated for 24 hrs followed by cooling and measured after 24 hrs by beta radiation counter analysis; type: toxicity, cell-based; conditions: read-out: Ratio CC50/IC50
Plasmodium falciparum [4] = assay: as §1, with “inhibition” for “inhibition at 10 ug/ml”, “analysis” for “analysis relative to control”; type: functional, organism-based; conditions: W2, Erythrocyte
Method in brief: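 W2 P. falciparum cultured in O+ human erythrocytes in RPMI 1640 plus 10% human plasma, at 1% parasitemia and 2.5% hematocrit. At least five compound concentrations, each in triplicate. Growth measured as [3H]-hypoxanthine uptake relative to untreated parasites. IC50 derived from two independent experiments.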

Hemozoin [5] = assay: Potency index, ratio of chloroquine IC50 to test compound IC50 for inhibition of beta-hematin formation measured after 24 hrs by spectrophotometry analysis
Method in brief: (§2)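 Haemin (0.5 mg/mL in 0.2 M NaOH) was mixed with 3 M sodium acetate, 17.4 M acetic acid and compound, tested at up to 2.5 mM. Incubation was 24 h at 37 °C. Pellets were washed with DMSO twice and water, dissolved in 0.1 M NaOH, and read at 405 nm. Inhibition was taken against a no-compound control, at least twice in triplicate. Chloroquine was the positive control. CQ index = IC50 CQ / IC50 compound.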

Hemozoin [6] = assay: Inhibition of beta-hematin formation measured after 24 hrs by spectrophotometry analysis; method in brief: as §2
[7] = Hemolytic activity in human erythrocytes measured after 1 hr by microtiter plate method; type: ADME, cell-based, Erythrocyte; conditions: read-out: CC50
Method in brief: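 Fresh human O⁺ erythrocytes were washed three times in PBS and used at 1% hematocrit. Compounds dissolved in PBS were added in triplicate and incubated 1 h; saponin 1% v/v served as the full-lysis control. After centrifugation, haemoglobin released into the supernatant was read at 540 nm and hemolysis CC50 derived.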

Plasmodium berghei [8] = assay: Antimalarial activity against Plasmodium berghei NK65 infected in Swiss mouse assessed as decrease in parasitemia at 100 mg/kg, ip qd administered via gavage for 4 consecutive days and measured up to 8 days by optical microscopy analysis; type: functional, organism-based; conditions: time day <=8
Method in brief: (§3)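 Adult Swiss mice (4-6 weeks, n=5/group) inoculated i.p. with 10⁶ P. berghei NK65-infected red cells. Dosing began 1 h post-infection, once daily for 4 consecutive days by oral gavage or i.p. Vehicle was DMSO 20% in saline. Tail blood smears were taken on days 4–8, methanol-fixed, panoptic-stained and read by light microscopy. Inhibition = [(C−T)/C]×100 versus vehicle controls. Means ± SEM.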

Plasmodium berghei [9] = assay: Antimalarial activity against Plasmodium berghei NK65 infected in Swiss mouse assessed as decrease in parasitemia at 100 mg/kg, po qd administered via gavage for 4 consecutive days and measured up to 8 days by optical microscopy analysis; type: functional, organism-based; conditions: time day <=8; method in brief: as §3
Plasmodium berghei [10] = assay: Antimalarial activity against Plasmodium berghei NK65 infected in Swiss mouse assessed as increase in mouse survival at 100 mg/kg, po qd administered via gavage for 4 consecutive days and […] relative to control; type: functional, organism-based
Method in brief: (§4)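 Swiss mice (n=5/group) infected i.p. with 10⁶ P. berghei NK65 red cells, then treated 1 h later, once daily for 4 days, orally by gavage or i.p. Vehicle was DMSO in saline. Survival was followed to 30 days post-infection and compared with vehicle by Mantel-Cox test. One experiment of two replicates.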

Plasmodium berghei [11] = assay: Antimalarial activity against Plasmodium berghei NK65 infected in Swiss mouse assessed as decrease in parasitemia at 50 mg/kg, po qd administered via gavage for 4 consecutive days and measured up to 8 days by optical microscopy analysis; type: functional, organism-based; conditions: time day <=8; method in brief: as §3
Plasmodium berghei [12] = assay: Antimalarial activity against Plasmodium berghei NK65 infected in Swiss mouse assessed as increase in mouse survival at 50 mg/kg, po qd administered via gavage for 4 consecutive days and […] relative to control; type: functional
Method in brief: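 Swiss mice, 4–6 weeks, n=5 per group, infected i.p. with 10⁶ P. berghei NK65-infected red cells. Treated once daily for 4 consecutive days starting 1 h post-infection, dosed by oral gavage in 20% DMSO. Vehicle controls received DMSO in saline. Survival followed up to 30 days; Mantel-Cox test. One experiment of two replicates.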

Plasmodium berghei [13] = assay: Antimalarial activity against Plasmodium berghei NK65 infected in Swiss mouse assessed as effect on mouse survival at 25 to 50 mg/kg, ip qd administered via gavage for 4 consecutive days and […] by optical microscopy analysis; type: functional, organism-based; conditions: dose 25-50 mg/kg; method in brief: as §4
Plasmodium berghei [14] = assay: Antimalarial activity against Plasmodium berghei NK65 infected in Swiss mouse assessed as decrease in parasitemia at 25 to 50 mg/kg, ip qd administered via gavage for 4 consecutive days and measured up to 8 days by optical microscopy analysis; type: functional, organism-based; conditions: dose 25-50 mg/kg, time day <=8; method in brief: as §3

SMILES: O=C(N/N=C/C=C/c1ccccc1)c1nc(-c2ccc(O)cc2)no1
- inhibition at 10 µg/mL (Plasmodium falciparum [1]): 39.1%

SMILES: COc1ccc(-c2noc(C(=O)N/N=C/c3ccc4c(c3)OCO4)n2)cc1
- inhibition at 10 µg/mL (Plasmodium falciparum [1]): 27.5%

SMILES: O=C(N/N=C/c1ccc2c(c1)OCO2)c1nc(-c2ccc(F)cc2)no1
- inhibition at 10 µg/mL (Plasmodium falciparum [1]): 31.6%

SMILES: O[C@@H](c1cc(C(F)(F)F)nc2c(C(F)(F)F)cccc12)[C@H]1CCCCN1 [(S,R)-MEFLOQUINE]
- CC50 at 72 h [2]: 11.8 µM
- selectivity ratio at 72 h [3]: 295
- IC50 (Plasmodium falciparum [4]): 0.04 µM
- inhibition at 10 µg/mL (Plasmodium falciparum [1]): 100%

SMILES: O=C(N/N=C/c1ccc2c(c1)OCO2)c1nc(-c2ccc(O)cc2)no1
- Ratio IC50 (Hemozoin [5]): 1
- IC50 (Hemozoin [6]): 800 µM
- HC50 at 1 h [7]: > 100 µg/mL
- CC50 at 72 h [2]: > 200 µM
- IC50 (Plasmodium falciparum [4]): 1.5 µM
- inhibition at 10 µg/mL (Plasmodium falciparum [1]): 71.9%

SMILES: O=C(N/N=C/c1ccc2c(c1)OCO2)c1nc(-c2ccc(Cl)cc2)no1
- inhibition at 10 µg/mL (Plasmodium falciparum [1]): 53%

SMILES: COc1ccc(-c2noc(C(=O)N/N=C/C=C/c3ccccc3)n2)cc1
- inhibition at 10 µg/mL (Plasmodium falciparum [1]): 26.1%

SMILES: O=C(N/N=C/C=C/c1ccccc1)c1nc(-c2ccc(Cl)cc2)no1
- inhibition at 10 µg/mL (Plasmodium falciparum [1]): 28.8%

SMILES: COc1cc(/C=N/NC(=O)c2nc(-c3ccc(Cl)cc3)no2)ccc1O
- inhibition at 10 µg/mL (Plasmodium falciparum [1]): 37%

SMILES: Cc1ccc(-c2noc(C(=O)N/N=C/c3ccc4c(c3)OCO4)n2)cc1
- inhibition at 10 µg/mL (Plasmodium falciparum [1]): 21.9%

SMILES: O=C(N/N=C/c1ccc2c(c1)OCO2)c1nc(-c2ccc(Br)cc2)no1
- inhibition at 10 µg/mL (Plasmodium falciparum [1]): 45.3%

SMILES: COc1cc(/C=N/NC(=O)c2nc(-c3ccc(Br)cc3)no2)ccc1O
- Ratio IC50 (Hemozoin [5]): 0.8
- IC50 (Hemozoin [6]): 900 µM
- Activity (Plasmodium berghei [8]): inactive
- HC50 at 1 h [7]: 33 µg/mL
- Activity (Plasmodium berghei [9]): inactive
- CC50 at 72 h [2]: 16.9 µM
- selectivity ratio at 72 h [3]: 241
- Activity (Plasmodium berghei [10]): inactive
- IC50 (Plasmodium falciparum [4]): 0.07 µM
- inhibition at 10 µg/mL (Plasmodium falciparum [1]): 71.1%

SMILES: O=C(N/N=C/C=C/c1ccccc1)c1nc(-c2ccc(F)cc2)no1
- inhibition at 10 µg/mL (Plasmodium falciparum [1]): 34.3%

SMILES: COc1cc(/C=N/NC(=O)c2nc(-c3ccc(F)cc3)no2)ccc1O
- inhibition at 10 µg/mL (Plasmodium falciparum [1]): 24.7%

SMILES: COc1ccc(-c2noc(C(=O)N/N=C/c3ccc(O)c(OC)c3)n2)cc1
- inhibition at 10 µg/mL (Plasmodium falciparum [1]): 42.2%

SMILES: CCN(CC)CCCC(C)Nc1ccnc2cc(Cl)ccc12 (stereo unspecified) [CHLOROQUINE]
- Activity (Plasmodium berghei [11]): Active
- Activity (Plasmodium berghei [12]): 100%
- IC50 (Hemozoin [6]): 800 µM
- HC50 at 1 h [7]: > 100 µg/mL

SMILES: O=C(N/N=C/c1ccc2c(c1)OCO2)c1nc(-c2ccccc2)no1
- inhibition at 10 µg/mL (Plasmodium falciparum [1]): 27.5%

SMILES: Cc1ccc(-c2noc(C(=O)N/N=C/C=C/c3ccccc3)n2)cc1
- inhibition at 10 µg/mL (Plasmodium falciparum [1]): 52.7%

SMILES: O=C(N/N=C/C=C/c1ccccc1)c1nc(-c2ccccc2)no1
- inhibition at 10 µg/mL (Plasmodium falciparum [1]): 51%

SMILES: COc1cc(/C=N/NC(=O)c2nc(-c3ccc([N+](=O)[O-])cc3)no2)ccc1O
- Activity (Plasmodium berghei [13]): inactive
- IC50 (Hemozoin [6]): > 2000 µM
- HC50 at 1 h [7]: > 100 µg/mL
- CC50 at 72 h [2]: 14.8 µM
- selectivity ratio at 72 h [3]: 74
- IC50 (Plasmodium falciparum [4]): 0.2 µM
- inhibition at 10 µg/mL (Plasmodium falciparum [1]): 68.7%
- Activity (Plasmodium berghei [14]): Active

SMILES: O=C(N/N=C/C=C/c1ccccc1)c1nc(-c2ccc([N+](=O)[O-])cc2)no1
- inhibition at 10 µg/mL (Plasmodium falciparum [1]): 25.7%

SMILES: COc1cc(/C=N/NC(=O)c2nc(-c3ccc(C)cc3)no2)ccc1O
- Ratio IC50 (Hemozoin [5]): 1.3
- IC50 (Hemozoin [6]): 600 µM
- Activity (Plasmodium berghei [8]): inactive
- HC50 at 1 h [7]: > 100 µg/mL
- Activity (Plasmodium berghei [9]): inactive
- CC50 at 72 h [2]: 46.6 µM
- selectivity ratio at 72 h [3]: 388
- Activity (Plasmodium berghei [10]): inactive
- IC50 (Plasmodium falciparum [4]): 0.12 µM
- inhibition at 10 µg/mL (Plasmodium falciparum [1]): 61.1%

SMILES: COc1cc(/C=N/NC(=O)c2nc(-c3ccccc3)no2)ccc1O
- inhibition at 10 µg/mL (Plasmodium falciparum [1]): 55.4%

SMILES: O=C(N/N=C/C=C/c1ccccc1)c1nc(-c2ccc(Br)cc2)no1
- inhibition at 10 µg/mL (Plasmodium falciparum [1]): 58.8%

SMILES: O=C(N/N=C/c1ccc2c(c1)OCO2)c1nc(-c2ccc([N+](=O)[O-])cc2)no1
- inhibition at 10 µg/mL (Plasmodium falciparum [1]): 33.9%

SMILES: COc1cc(/C=N/NC(=O)c2nc(-c3ccc(O)cc3)no2)ccc1O
- IC50 (Hemozoin [6]): > 2000 µM
- HC50 at 1 h [7]: > 100 µg/mL
- CC50 at 72 h [2]: > 200 µM
- IC50 (Plasmodium falciparum [4]): 1.9 µM
- inhibition at 10 µg/mL (Plasmodium falciparum [1]): 58.8%
